From ChEMBL document CHEMBL1150387, “Development and experimental validation of a docking strategy for the generation of kinase-targeted libraries” (J Med Chem, 2008)

Columns and labels:
[1] = biological target: Tyrosine-protein kinase Lyn (Homo sapiens) (UniProt P07948); assay: Inhibition of Lyn at 10 uM by HTRF assay relative to control
Method in brief: (§1)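 HTRF kinase assay, one panel of kinases. Inhibitor stock 50 µM in 100% DMSO; tested at 10 µM. ATP and substrate at final levels near Km. Final buffer: 50 mM Hepes/NaOH pH 7.4, 40 µM Na3VO4, 0.005% Tween-20, 1 mM DTT, MnCl2 or MgCl2 at kinase-dependent levels. Started by adding ATP/substrate. Reaction run at room temperature, time varied by kinase. Detection mix in 50 mM Hepes pH 7.4, 0.1% BSA, 150 mM KF, incubated ≥1 h at room temperature. Activity expressed as % of uninhibited control; n=2.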

[2] = Inhibition of IRK at 10 uM by HTRF assay relative to control; method in brief: as §1
[3] = biological target: Tyrosine-protein kinase Lck (Homo sapiens) (UniProt P06239); assay: Inhibition of Lck at 10 uM by HTRF assay relative to control; method in brief: as §1
[4] = biological target: Mitogen-activated protein kinase 14 (Homo sapiens) (UniProt Q16539); assay: Inhibition of p38alpha at 10 uM by HTRF assay relative to control; method in brief: as §1
[5] = biological target: Fibroblast growth factor receptor 1 (Homo sapiens) (UniProt P11362); assay: Inhibition of FGFR1 at 10 uM by HTRF assay relative to control; method in brief: as §1
[6] = biological target: High affinity nerve growth factor receptor (Homo sapiens) (UniProt P04629); assay: Inhibition of TrkA at 10 uM by HTRF assay relative to control; method in brief: as §1
[7] = biological target: T1, Tyrosine-protein kinase JAK3 (Homo sapiens) (UniProt P52333); assay: Inhibition of JAK3 at 10 uM by HTRF assay relative to control; method in brief: as §1
T1 sequence (whole entry): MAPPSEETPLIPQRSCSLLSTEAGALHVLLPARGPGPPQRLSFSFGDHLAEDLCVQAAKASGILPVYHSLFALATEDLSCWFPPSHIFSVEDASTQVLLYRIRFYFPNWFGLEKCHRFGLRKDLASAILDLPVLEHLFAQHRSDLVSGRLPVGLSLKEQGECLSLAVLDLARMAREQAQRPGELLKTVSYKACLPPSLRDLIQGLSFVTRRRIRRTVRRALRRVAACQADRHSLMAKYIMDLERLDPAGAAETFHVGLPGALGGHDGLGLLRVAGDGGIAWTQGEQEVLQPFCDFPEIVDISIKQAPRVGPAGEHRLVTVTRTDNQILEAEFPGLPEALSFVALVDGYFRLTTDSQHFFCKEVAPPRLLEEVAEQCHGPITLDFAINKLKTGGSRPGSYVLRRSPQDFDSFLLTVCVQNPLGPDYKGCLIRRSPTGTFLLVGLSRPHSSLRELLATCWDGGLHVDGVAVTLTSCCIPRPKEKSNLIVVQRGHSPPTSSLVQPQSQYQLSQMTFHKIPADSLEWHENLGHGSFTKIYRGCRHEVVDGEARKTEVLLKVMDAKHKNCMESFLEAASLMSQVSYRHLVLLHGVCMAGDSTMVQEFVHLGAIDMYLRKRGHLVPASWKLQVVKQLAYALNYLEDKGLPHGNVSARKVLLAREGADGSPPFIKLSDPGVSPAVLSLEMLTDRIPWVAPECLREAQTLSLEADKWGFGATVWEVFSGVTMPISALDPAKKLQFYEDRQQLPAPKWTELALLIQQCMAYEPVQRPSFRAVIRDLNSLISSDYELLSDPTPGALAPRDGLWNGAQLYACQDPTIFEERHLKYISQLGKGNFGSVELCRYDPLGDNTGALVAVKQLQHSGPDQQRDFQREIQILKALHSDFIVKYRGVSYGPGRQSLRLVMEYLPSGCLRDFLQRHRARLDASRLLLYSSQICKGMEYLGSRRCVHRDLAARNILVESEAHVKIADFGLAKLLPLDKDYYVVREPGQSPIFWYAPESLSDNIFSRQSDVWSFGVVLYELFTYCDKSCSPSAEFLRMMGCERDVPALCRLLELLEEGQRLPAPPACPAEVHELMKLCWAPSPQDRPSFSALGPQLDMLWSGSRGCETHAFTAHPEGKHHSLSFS

[8] = biological target: Vascular endothelial growth factor receptor 1 (Homo sapiens) (UniProt P17948); assay: Inhibition of FLT1 at 10 uM by HTRF assay relative to control; method in brief: as §1
[9] = biological target: RAC-alpha serine/threonine-protein kinase (Homo sapiens) (UniProt P31749); assay: Inhibition of AKT1/PKBalpha at 10 uM by HTRF assay relative to control; method in brief: as §1
[10] = biological target: Ribosomal protein S6 kinase beta-1 (Homo sapiens) (UniProt P23443); assay: Inhibition of p70S6K at 10 uM by HTRF assay relative to control; method in brief: as §1
[11] = biological target: Protein-tyrosine kinase 6 (Homo sapiens) (UniProt Q13882); assay: Inhibition of Brk at 10 uM by HTRF assay relative to control; method in brief: as §1
[12] = biological target: Mitogen-activated protein kinase 9 (Homo sapiens) (UniProt P45984); assay: Inhibition of JNK2 at 10 uM by HTRF assay relative to control; method in brief: as §1
[13] = biological target: Serine/threonine-protein kinase Chk2 (Homo sapiens) (UniProt O96017); assay: Inhibition of CHK2 at 10 uM by HTRF assay relative to control; method in brief: as §1
[14] = biological target: Tyrosine-protein kinase ABL1 (Homo sapiens) (UniProt P00519); assay: Inhibition of Abl at 10 uM by HTRF assay relative to control; method in brief: as §1
[15] = biological target: Vascular endothelial growth factor receptor 2 (Homo sapiens) (UniProt P35968); assay: Inhibition of KDR at 10 uM by HTRF assay relative to control; method in brief: as §1
[16] = biological target: Mitogen-activated protein kinase 8 (Homo sapiens) (UniProt P45983); assay: Inhibition of JNK1 at 10 uM by HTRF assay relative to control; method in brief: as §1
[17] = biological target: Rho-associated protein kinase 2 (Homo sapiens) (UniProt O75116); assay: Inhibition of ROCK2 at 10 uM by HTRF assay relative to control; method in brief: as §1

Chain of Serine/threonine-protein kinase Chk2 (Homo sapiens) (O96017 whole entry): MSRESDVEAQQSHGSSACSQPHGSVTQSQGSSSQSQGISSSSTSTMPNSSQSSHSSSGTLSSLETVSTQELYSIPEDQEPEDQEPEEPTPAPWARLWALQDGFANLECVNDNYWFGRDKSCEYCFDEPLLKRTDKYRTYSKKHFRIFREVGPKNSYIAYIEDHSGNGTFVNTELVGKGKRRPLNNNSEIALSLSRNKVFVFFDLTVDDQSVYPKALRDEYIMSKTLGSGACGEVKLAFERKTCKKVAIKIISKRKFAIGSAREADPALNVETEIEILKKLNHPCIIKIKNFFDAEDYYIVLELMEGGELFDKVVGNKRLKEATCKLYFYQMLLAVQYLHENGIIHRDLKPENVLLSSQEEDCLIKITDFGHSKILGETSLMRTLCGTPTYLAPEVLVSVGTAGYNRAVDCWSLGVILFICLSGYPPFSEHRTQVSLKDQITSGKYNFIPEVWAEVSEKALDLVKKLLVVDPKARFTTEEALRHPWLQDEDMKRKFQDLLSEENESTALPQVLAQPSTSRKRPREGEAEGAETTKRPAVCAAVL
Chain of Tyrosine-protein kinase ABL1 (Homo sapiens) (P00519 whole entry): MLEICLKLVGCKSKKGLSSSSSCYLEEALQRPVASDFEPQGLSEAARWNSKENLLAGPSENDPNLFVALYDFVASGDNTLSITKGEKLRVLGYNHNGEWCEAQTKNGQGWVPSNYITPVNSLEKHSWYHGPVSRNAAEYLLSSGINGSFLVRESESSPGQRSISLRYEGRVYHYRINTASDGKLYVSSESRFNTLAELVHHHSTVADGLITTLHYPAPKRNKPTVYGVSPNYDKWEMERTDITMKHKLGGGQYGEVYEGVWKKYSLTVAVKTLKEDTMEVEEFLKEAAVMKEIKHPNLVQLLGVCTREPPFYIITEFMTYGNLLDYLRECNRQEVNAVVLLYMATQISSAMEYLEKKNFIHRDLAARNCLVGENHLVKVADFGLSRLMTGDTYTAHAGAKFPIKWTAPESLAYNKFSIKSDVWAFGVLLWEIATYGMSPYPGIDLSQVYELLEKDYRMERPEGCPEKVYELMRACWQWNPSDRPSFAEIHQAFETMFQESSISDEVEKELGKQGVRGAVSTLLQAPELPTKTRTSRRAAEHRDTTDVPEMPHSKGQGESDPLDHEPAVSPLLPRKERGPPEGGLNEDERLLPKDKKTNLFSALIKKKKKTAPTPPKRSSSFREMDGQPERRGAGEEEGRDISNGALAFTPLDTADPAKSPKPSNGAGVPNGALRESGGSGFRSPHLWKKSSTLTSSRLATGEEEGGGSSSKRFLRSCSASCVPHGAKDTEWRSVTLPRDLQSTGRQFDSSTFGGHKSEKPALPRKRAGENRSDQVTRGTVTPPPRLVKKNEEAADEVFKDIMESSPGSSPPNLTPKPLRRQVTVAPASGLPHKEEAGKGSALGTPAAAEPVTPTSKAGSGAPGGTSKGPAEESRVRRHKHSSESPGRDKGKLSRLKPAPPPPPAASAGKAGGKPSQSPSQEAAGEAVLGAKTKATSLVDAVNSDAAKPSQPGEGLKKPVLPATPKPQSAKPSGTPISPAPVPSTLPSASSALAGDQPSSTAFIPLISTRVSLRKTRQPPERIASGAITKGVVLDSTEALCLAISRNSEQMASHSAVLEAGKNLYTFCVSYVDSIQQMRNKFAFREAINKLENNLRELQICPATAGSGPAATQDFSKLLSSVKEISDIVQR
Chain of Vascular endothelial growth factor receptor 2 (Homo sapiens) (P35968 whole entry): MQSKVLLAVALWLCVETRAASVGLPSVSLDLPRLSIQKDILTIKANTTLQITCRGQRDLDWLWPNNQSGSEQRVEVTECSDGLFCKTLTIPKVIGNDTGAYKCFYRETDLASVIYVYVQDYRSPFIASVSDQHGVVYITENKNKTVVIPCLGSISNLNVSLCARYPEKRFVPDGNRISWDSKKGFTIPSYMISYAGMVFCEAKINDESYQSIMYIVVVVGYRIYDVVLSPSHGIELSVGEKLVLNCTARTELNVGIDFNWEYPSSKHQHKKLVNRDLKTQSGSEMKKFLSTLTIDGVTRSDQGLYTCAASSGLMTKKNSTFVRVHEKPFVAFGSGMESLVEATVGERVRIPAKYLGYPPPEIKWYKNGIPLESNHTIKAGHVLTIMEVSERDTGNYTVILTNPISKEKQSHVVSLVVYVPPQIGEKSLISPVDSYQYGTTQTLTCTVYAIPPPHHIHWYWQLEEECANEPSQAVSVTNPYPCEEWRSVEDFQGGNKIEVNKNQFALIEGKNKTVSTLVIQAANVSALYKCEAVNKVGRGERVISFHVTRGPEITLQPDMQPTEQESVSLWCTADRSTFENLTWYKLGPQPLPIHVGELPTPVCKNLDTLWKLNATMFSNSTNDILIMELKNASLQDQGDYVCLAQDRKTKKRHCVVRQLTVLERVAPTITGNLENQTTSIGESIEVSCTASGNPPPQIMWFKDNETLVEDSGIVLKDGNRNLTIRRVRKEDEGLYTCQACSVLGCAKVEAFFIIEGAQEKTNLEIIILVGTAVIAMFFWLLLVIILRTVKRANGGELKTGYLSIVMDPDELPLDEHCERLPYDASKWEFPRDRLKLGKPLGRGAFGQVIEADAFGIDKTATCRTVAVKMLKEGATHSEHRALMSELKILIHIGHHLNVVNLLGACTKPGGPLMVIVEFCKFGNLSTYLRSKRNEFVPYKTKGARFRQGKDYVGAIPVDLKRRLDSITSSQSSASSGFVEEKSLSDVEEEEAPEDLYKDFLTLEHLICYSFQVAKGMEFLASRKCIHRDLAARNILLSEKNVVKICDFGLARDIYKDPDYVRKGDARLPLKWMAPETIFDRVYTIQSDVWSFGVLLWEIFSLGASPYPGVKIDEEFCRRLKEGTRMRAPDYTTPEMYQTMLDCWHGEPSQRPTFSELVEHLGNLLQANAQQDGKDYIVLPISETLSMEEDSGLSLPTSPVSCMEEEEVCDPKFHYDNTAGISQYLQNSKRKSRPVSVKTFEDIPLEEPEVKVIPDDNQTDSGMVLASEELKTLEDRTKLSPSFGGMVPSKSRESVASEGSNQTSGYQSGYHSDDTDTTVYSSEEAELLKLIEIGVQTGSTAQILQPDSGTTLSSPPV
Chain of Tyrosine-protein kinase Lck (Homo sapiens) (P06239 2-509 limits assumed): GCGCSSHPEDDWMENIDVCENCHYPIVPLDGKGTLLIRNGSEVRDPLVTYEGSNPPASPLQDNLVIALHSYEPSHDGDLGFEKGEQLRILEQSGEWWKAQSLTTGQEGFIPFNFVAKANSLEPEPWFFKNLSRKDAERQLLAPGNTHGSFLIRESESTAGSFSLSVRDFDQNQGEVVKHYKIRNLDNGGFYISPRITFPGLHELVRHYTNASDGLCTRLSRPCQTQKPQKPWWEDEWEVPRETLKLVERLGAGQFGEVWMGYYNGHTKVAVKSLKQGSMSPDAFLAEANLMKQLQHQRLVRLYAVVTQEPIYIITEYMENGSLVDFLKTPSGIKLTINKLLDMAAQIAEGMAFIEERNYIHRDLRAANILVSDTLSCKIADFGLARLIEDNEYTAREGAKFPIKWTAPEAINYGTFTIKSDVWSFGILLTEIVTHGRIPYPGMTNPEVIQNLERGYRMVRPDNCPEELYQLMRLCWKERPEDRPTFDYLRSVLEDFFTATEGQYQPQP
Chain of Mitogen-activated protein kinase 9 (Homo sapiens) (P45984 whole entry, looked up): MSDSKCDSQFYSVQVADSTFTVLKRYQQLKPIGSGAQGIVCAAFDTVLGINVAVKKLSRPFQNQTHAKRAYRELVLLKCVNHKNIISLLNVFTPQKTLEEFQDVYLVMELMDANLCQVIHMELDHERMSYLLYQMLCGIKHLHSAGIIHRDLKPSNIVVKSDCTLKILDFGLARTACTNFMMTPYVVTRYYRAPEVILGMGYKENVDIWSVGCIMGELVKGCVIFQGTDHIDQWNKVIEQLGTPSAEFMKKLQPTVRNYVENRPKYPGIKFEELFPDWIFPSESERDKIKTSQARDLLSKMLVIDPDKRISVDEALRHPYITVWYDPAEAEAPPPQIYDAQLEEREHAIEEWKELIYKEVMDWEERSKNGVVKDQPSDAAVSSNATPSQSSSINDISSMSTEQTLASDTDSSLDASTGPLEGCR
Chain of RAC-alpha serine/threonine-protein kinase (Homo sapiens) (P31749 whole entry): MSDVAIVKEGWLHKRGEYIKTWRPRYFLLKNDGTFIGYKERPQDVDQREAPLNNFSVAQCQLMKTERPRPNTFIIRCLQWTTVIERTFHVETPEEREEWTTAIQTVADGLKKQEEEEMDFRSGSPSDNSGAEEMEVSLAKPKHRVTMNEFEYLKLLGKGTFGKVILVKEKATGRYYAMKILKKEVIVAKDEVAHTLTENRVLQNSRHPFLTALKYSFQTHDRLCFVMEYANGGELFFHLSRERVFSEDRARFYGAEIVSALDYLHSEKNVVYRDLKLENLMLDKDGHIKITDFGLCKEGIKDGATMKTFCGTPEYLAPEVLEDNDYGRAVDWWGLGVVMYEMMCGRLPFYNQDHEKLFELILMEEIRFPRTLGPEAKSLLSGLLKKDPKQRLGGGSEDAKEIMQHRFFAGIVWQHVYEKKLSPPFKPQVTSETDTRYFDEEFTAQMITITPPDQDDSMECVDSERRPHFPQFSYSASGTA
Chain of Protein-tyrosine kinase 6 (Homo sapiens) (Q13882 whole entry, looked up): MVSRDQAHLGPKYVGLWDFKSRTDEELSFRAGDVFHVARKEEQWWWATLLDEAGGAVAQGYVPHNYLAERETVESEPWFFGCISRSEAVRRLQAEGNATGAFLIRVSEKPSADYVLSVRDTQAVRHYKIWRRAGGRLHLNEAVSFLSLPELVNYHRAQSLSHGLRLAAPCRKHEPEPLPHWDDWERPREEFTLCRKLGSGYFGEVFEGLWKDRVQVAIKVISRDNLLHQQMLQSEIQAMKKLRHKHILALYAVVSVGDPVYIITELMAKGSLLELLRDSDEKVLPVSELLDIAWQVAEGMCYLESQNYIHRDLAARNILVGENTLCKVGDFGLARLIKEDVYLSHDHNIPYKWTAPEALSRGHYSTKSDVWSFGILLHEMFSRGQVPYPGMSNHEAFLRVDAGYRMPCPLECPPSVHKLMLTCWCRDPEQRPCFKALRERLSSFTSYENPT

Row | Compound | inhibition [1] | inhibition [2] | inhibition [3] | inhibition [4] | inhibition [5] | inhibition [6] | inhibition [7] | inhibition [8] | inhibition [9] | inhibition [10] | inhibition [11] | inhibition [12] | inhibition [13] | inhibition [14] | inhibition [15] | inhibition [16] | inhibition [17]
1 | COC[C@@H]1CCCN1C(=O)[C@@H]1CCCN1c1cc(Nc2cccc(OC)c2)nc(N)n1 | 13% | 0% | 0% | 8% | 0% | 9% | 0% | 3% | 0% | 9% | 17% | 2% | 0% | 0% | 4% | 0% | 0%
2 | CN(CCc1ccccn1)C(=O)[C@@H]1CCCN1c1nccc(Nc2ccccc2)n1 | 0% | 0% | 0% | 0% | 0% | 8% | 0% | 0% | 1% | 12% | 0% | 2% | 3% | 8% | 2% | 0% | 0%
3 | Cc1cc(C(=O)N2CCN(c3ncnc4c3CN(Cc3ccccc3)CC4)CC2)c(C)n1C | 2% | 0% | 0% | 0% | 0% | 0% | 0% | 0% | 0% | 7% | 22% | 3% | 2% | 5% | 0% | 0% | 0%
4 | Nc1nc(N2CCOCC2)cc(N2CCC(C(=O)NCCc3ccc(O)cc3)CC2)n1 | 5% | 0% | 0% | 8% | 15% | 6% | 0% | 0% | 2% | 6% | 0% | 3% | 0% | 6% | 7% | 4% | 0%

Continued, values first:

Row | inhibition [1] | inhibition [2] | inhibition [3] | inhibition [4] | inhibition [5] | inhibition [6] | inhibition [7] | inhibition [8] | inhibition [9] | inhibition [10] | inhibition [11] | inhibition [12] | inhibition [13] | inhibition [14] | inhibition [15] | inhibition [16] | inhibition [17] | Compound
5 | 8% | 0% | 0% | 0% | 0% | 8% | 0% | 13% | 2% | 14% | 7% | 3% | 0% | 11% | 5% | 10% | 0% | COc1cccc(Nc2cc(N3CCC[C@H]3C(=O)NCCN3CCCCC3)nc(N)n2)c1
6 | 0% | 1% | 0% | 7% | 7% | 9% | 6% | 5% | 0% | 5% | 4% | 4% | 2% | 0% | 10% | 0% | 2% | Nc1nc(Nc2ccc3ncsc3c2)cc(N2CCC[C@H]2C(=O)N[C@@H](CO)c2ccccc2)n1
7 | 1% | 1% | 0% | 3% | 1% | 7% | 7% | 0% | 0% | 7% | 0% | 7% | 0% | 5% | 11% | 0% | 0% | Cc1cccc(Oc2ccnc(N3CCC[C@H]3C(=O)NCCCn3ccnc3)n2)c1
8 | 0% | 0% | 0% | 1% | 0% | 11% | 0% | 4% | 0% | 6% | 4% | 6% | 5% | 2% | 3% | 0% | 1% | CN(CCCn1ccnc1)C(=O)[C@@H]1CCCN1c1nccc(Nc2ccccc2)n1
9 | 19% | 0% | 9% | 8% | 0% | 13% | 0% | 0% | 0% | 9% | 0% | 21% | 5% | 53% | 19% | 19% | 0% | Cc1cccc(N(C)c2cc(Nc3cccc(C(=O)NCc4ccncc4)c3)ncn2)c1
